The nature of series [1]: Drug uptake in human HN-166 cells assessed as increase in drug retention retention at 3 uM in medium with 10% FBS incubated for 5 hrs followed by 40 hrs chase period by inverted fluorescence microscopic analysis. Format: ADME, cell-based. The settings on record: hn-166, 5 h. The method, boiled down: (§1)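 Five-day co-cultures of HN-143 tumor epithelial cells and HN-166 tumor fibroblasts, both primary head & neck tumor cultures grown on collagen-1 under selective media. PS in 10% FBS medium for 5 h, then 40 h chase without PS. Phase-contrast and fluorescence images taken at 100X with 500 ms exposure; signal normalized to recording time and cell number.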

Series [2] has as its system HN-85-1-3. In words: Photodynamic therapy in human HN-85-1-3 cells assessed as induction of STAT3 cross-linking treated with compound followed by diode laser irradiation at 3 J/cm2 by immunoblot analysis. Format: functional, cell-based. In short, it runs like this: (§2)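 Primary HN-85-1-3 tumor epithelial cells loaded with graded PS doses; uptake quantified by fluorescence before light. Dishes irradiated at 37°C with 665 nm diode laser, 6 mW/cm², 3 J/cm² total. Cells lysed in RIPA immediately after light; STAT3 crosslinking and EGFR analysed by SDS-PAGE immunoblot.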
Background: A western blot detects proteins with antibodies after separation by electrophoresis.

The nature of series [3]: Photosensitizing activity in human HN-85-1-3 cells assessed as induction of STAT3 cross-linking pretreated with compound followed by diode laser irradiation at 3 J/cm2 by immunoblot analysis (reference value: 0 %). Format: functional. The method, boiled down: as §2
Series [4] is described as follows: Drug uptake in tumor of SCID mouse xenografted with human FaDu cells at 0.47 to 0.125 micromol/kg, iv pretreated with compound followed by light irradiation at a dose of 135 J/cm2 and 75 mW/cm2 and measured at 24 hrs by IVIS analysis. Format: ADME, organism-based, Neoplasm. The settings on record: in vivo, dose 0.47-0.125 µmol/kg. In short, it runs like this:
(§3)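 Female SCID mice bearing FaDu tumors 4–5 mm in diameter, 3 per group. PS in 1% Tween80/5% dextrose given iv at 0.47, 0.25 or 0.125 μmol/kg. IVIS whole-body fluorescence imaged at several time points; average radiant efficiency measured in tumor, liver and skin.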
On the technique in general: In xenograft studies the graft and the host belong to different species.

The subject of series [5] is FaDu. Nature of the series: Photodynamic antitumor activity against human FaDu cels xenografted in SCID mouse assessed as cure rate at 0.47 micromol/kg, iv pretreated with compound followed by light irradiation at a dose of 135 J/cm2 and 75 mW/cm2 and measured at 24 hrs post dose relative to control. It is filed as functional. The settings on record: dose 0.47 µmol/kg. In short, it runs like this:
(§4)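 FaDu-bearing female SCID mice (5 per group per experiment) given iv PS at 0.47, 0.25 or 0.125 μmol/kg in Tween80/dextrose. Tumors irradiated 24 h post-injection at 665 nm, 135 J/cm², 75 mW/cm². Tumor growth measured daily for 60 days, with euthanasia above 400 mm³. Cure taken as tumor-free at day 60; survival analysed by log-rank test.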

Series [6] has as its system UMUC3. Nature of the series: Photodynamic antitumor activity against human UMUC3 cells xenografted in SCID mouse assessed as tumor retention at 0.25 micromol/kg, iv pretreated with compound followed by light irradiation at a dose of 135 J/cm2 and 75 mW/cm2 measured at day 60 post dose relative to control. The following applies: dose 0.25 µmol/kg; time 60 day. It is filed as functional. In short, it runs like this: (§5)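 UMUC3-bearing female SCID mice given iv PS in 1% Tween80/5% dextrose. Mice restrained and tumors irradiated at 665 nm, 135 J/cm² over 30 min at 75 mW/cm², at the time of maximal tumor uptake. Tumor regrowth measured daily for 60 days; mice euthanized above 400 mm³. Cure plotted as survival curves and compared by log-rank (Mantel-Cox) test.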

A short description of series [7]: Drug uptake in liver of iv dosed SCID mouse xenografted with UMUC3 cells by fluorescence imaging analysis. The settings on record: in vivo.
Series [8] in a line: Drug uptake in skin of iv dosed SCID mouse xenografted with UMUC3 cells by fluorescence imaging analysis. The following applies: in vivo.
The subject of series [9] is UMUC3. Nature of the series: Photodynamic antitumor activity against human UMUC3 cells xenografted in SCID mouse assessed as tumor retention at 0.47 micromol/kg, iv pretreated with compound followed by light irradiation at a dose of 135 J/cm2 and 75 mW/cm2 measured at day 60 post dose relative to control. It is filed as functional. The settings on record: dose 0.47 µmol/kg; time 60 day. The method, boiled down: as §5

Series [10] deals with FaDu. In words: Photodynamic antitumor activity against human FaDu cells xenografted in SCID mouse assessed as cure rate at 0.25 micromol/kg, iv pretreated with compound followed by light irradiation at a dose of 135 J/cm2 and 75 mW/cm2 measured after 60 days post dose relative to control. Format: functional. The settings on record: dose 0.25 µmol/kg; time 60 day. The method, boiled down: as §4

A short description of series [11]: Drug uptake in liver of SCID mouse xenografted with human UMUC3 cells at 0.25 micromol/kg, iv pretreated with compound followed by light irradiation at a dose of 135 J/cm2 and 75 mW/cm2 measured after 2 to 8 hrs by IVIS analysis. Format: ADME, organism-based. The settings on record: in vivo, time 2-8 hrs, dose 0.25 µmol/kg. The method, boiled down:
(§6)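 Female SCID mice with UMUC3 flank/shoulder tumors, 3 per group. PS in 1% Tween80/5% dextrose given iv at 0.47, 0.25 or 0.125 μmol/kg. Whole-body fluorescence imaging by IVIS at several times after injection; average radiant efficiency measured in tumor, liver and skin.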

Series [12] in a line: Drug uptake in skin of SCID mouse xenografted with human UMUC3 cells at 0.25 micromol/kg, iv pretreated with compound followed by light irradiation at a dose of 135 J/cm2 and 75 mW/cm2 measured after 2 to 8 hrs by IVIS analysis. Format: ADME, organism-based, Skin of body. The settings on record: in vivo, time 2-8 hrs, dose 0.25 µmol/kg. In short, it runs like this: as §6

Series [13] can be described thus: Drug uptake in tumor of SCID mouse xenografted with human UMUC3 cells assessed as drug accumulation at 0.47 micromol/kg, iv pretreated with compound followed by light irradiation at a dose of 135 J/cm2 and 75 mW/cm2 measured after 6 hrs by IVIS analysis. Format: ADME, organism-based, Neoplasm. The following applies: in vivo, dose 0.47 µmol/kg. The method, boiled down:
as §6

Series [14] is described as follows: Drug uptake in human CFSE-stained HN-121 cells assessed as increase in drug retention at 1.6 uM in medium with 10% FBS followed by 48 hrs chase period by inverted fluorescence microscopic analysis. Format: ADME, cell-based. The following applies: hn-121, 48 h.
Series [15] is described as follows: Drug uptake in tumor of iv dosed SCID mouse xenografted with human UMUC3 cells by fluorescence imaging analysis. It is filed as ADME, organism-based, Neoplasm. The following applies: in vivo.
The nature of series [16]: Drug uptake in human HN-85-1-3 cells assessed as photoreactivation by measuring fluorescence when irradiated with diode laser at 3J/cm2 by inverted fluorescence microscopic analysis (reference value: 0 FU). It is filed as cell-based. In short, it runs like this:
as §2

Series [17] in a line: Drug uptake in liver of SCID mouse xenografted with FaDu cells at 0.47 to 0.125 micromol/kg, iv pretreated with compound followed by light irradiation at a dose of 135 J/cm2 and 75 mW/cm2 and measured at 24 hrs by IVIS analysis. The following applies: in vivo, dose 0.47-0.125 µmol/kg. Format: ADME, organism-based. The method, boiled down: as §3
Series [18] has as its system FaDu. In words: Photodynamic antitumor activity against human FaDu cells xenografted in SCID mouse assessed as cure rate at 0.125 micromol/kg, iv pretreated with compound followed by light irradiation at a dose of 135 J/cm2 and 75 mW/cm2 measured for 60 days post dose relative to control. It is filed as functional. The settings on record: dose 0.125 µmol/kg; time 60 day. In short, it runs like this:
as §4

Series [19] in a line: Drug uptake in human HN-143 cells assessed as increase in drug retention retention at 3 uM in medium with 10% FBS incubated for 5 hrs followed by 40 hrs chase period by inverted fluorescence microscopic analysis. The settings on record: hn-143, 5 h. It is filed as ADME, cell-based. The method, boiled down: as §1

Molecules are shown by their SMILES.

As to `CCC1=C(C)c2cc3[nH]c(cc4nc(c5c6[nH]c(cc1n2)c(C)c6C(=O)C5)[C@@H](CCC(=O)OC)[C@@H]4C)c(C)c3C(C)OCc1cccc(C#Cc2cccc(Nc3ncnc4cc(OCCOC)c(OCCOC)cc34)c2)c1` (some centres undefined), the Drug uptake entry in [1], in series [4], in series [7], in series [8], in series [11] and in [12] was “Active” each time. Also, the Drug uptake result in [13], in series [14], in series [15], in series [17] and in series [19] was “Active” throughout. Besides, the Activity result in series [2] was “Dose-dependent effect”; in [3], 0.5%; in series [5], 92%; in series [6], 50%; in [9], 74%; in [10] it was 80%. Further, the Activity in series [16] was determined as 9 FU; in series [18], 0%.

The record behind these values is ChEMBL document CHEMBL4732136, “Synthesis, Tumor Specificity, and Photosensitizing Efficacy of Erlotinib-Conjugated Chlorins and Bacteriochlorins: Identification of a Highly Effective Candidate for Photodynamic Therapy of Cancer” (J Med Chem, 2021).
